Blank lines part the entries; values can stand above or below the molecule they belong to. Activity calls are given as the source filed them. The calls are words filed in the database; no cut-off is given here.
What was measured:
[1] = biological target: Aldo-keto reductase family 1 member B1 (Bos taurus) (UniProt P16116); experiment: Inhibition of aldose reductase activity in partially purified bovine lens preparation at 10e-5 M
How it was run: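 Partially purified bovine lens aldose reductase. Reduction of DL-glyceraldehyde substrate followed spectrophotometrically. Activity expressed as average inhibition at the tested concentrations, 1×10^-5, 1×10^-6, 1×10^-7 and 4×10^-6 M as printed; IC50 in M where given.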

[2] = test system: Rattus norvegicus; experiment: Tested for in vivo inhibition of galactitol accumulation in the sciatic nerve of galactose-fed rats at the dose of 47.7 (mg/kg/day); NS=Not significant; assay type: functional, organism-based
How it was run: (§1)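 Rats were given a 20% galactose diet for 4 days, with the test compound administered in the diet. Sciatic nerve galactitol accumulation was measured, and activity is given as % inhibition at the stated daily dose (mg/kg/day). Values are mean ± SEM, n = 6 animals; p < 0.01 unless indicated. NS means no significant inhibition of polyol accumulation.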

[3] = test system: Rattus norvegicus; experiment: Tested for in vivo inhibition of galactitol accumulation in the lens of galactose-fed rats at the dose of 47.7 (mg/kg/day); NS=Not significant; assay type: functional, organism-based; settings: Lens of camera-type eye
[4] = test system: Rattus norvegicus; experiment: Tested for in vivo inhibition of galactitol accumulation in the lens of galactose-fed rats at the dose of 50 (mg/kg/day); assay type: functional, Lens of camera-type eye
[5] = test system: Rattus norvegicus; experiment: Tested for in vivo inhibition of galactitol accumulation in the sciatic nerve of galactose-fed rats at the dose of 50 (mg/kg/day); assay type: functional
How it was run: (§2)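 Rats fed a 20% galactose diet for 4 days, with test compound given in the diet at the stated daily dose (mg/kg/day). Read-out is inhibition of galactitol (polyol) accumulation in sciatic nerve. Values are % inhibition, mean ± SEM of six animals; p < 0.01 unless marked (some p < 0.05). NS = no significant inhibition of polyol accumulation. Tolrestat was the reference standard.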

[6] = test system: Rattus norvegicus; experiment: Tested for in vivo inhibition of galactitol accumulation in the sciatic nerve of galactose-fed rats at the dose of 26.1 (mg/kg/day); NS=Not significant; assay type: functional, organism-based; how it was run: as §1
[7] = test system: Rattus norvegicus; experiment: Tested for in vivo inhibition of galactitol accumulation in the lens of galactose-fed rats at the dose of 26.1 (mg/kg/day); NS=Not significant; assay type: functional, organism-based; settings: Lens of camera-type eye
[8] = biological target: Aldo-keto reductase family 1 member B1 (Bos taurus) (UniProt P16116); experiment: Inhibition of aldose reductase activity in partially purified bovine lens preparation at 4*10 e-8 M
[9] = test system: Rattus norvegicus; experiment: Tested for in vivo inhibition of galactitol accumulation in the lens of galactose-fed rats at the dose of 55 (mg/kg/day); NS=Not significant; assay type: functional, organism-based; settings: Lens of camera-type eye
[10] = test system: Rattus norvegicus; experiment: Tested for in vivo inhibition of galactitol accumulation in the sciatic nerve of galactose-fed rats at the dose of 55 (mg/kg/day); NS=Not significant; assay type: functional, organism-based; how it was run: as §2
[11] = test system: Rattus norvegicus; experiment: Tested for in vivo inhibition of galactitol accumulation in the sciatic nerve of galactose-fed rats at the dose of 1.0 (mg/kg/day); NS=Not significant; assay type: functional, organism-based; how it was run: as §1
[12] = test system: Rattus norvegicus; experiment: Tested for in vivo inhibition of galactitol accumulation in the lens of galactose-fed rats at the dose of 24.9 (mg/kg/day); NS=Not significant; assay type: functional, organism-based; settings: Lens of camera-type eye
[13] = test system: Rattus norvegicus; experiment: Tested for in vivo inhibition of galactitol accumulation in the sciatic nerve of galactose-fed rats at the dose of 24.9 (mg/kg/day); NS=Not significant; assay type: functional, organism-based; how it was run: as §1
[14] = test system: Rattus norvegicus; experiment: Tested for in vivo inhibition of galactitol accumulation in the sciatic nerve of galactose-fed rats at the dose of 24.9 (mg/kg/day); assay type: functional; how it was run: as §1
[15] = test system: Rattus norvegicus; experiment: Tested for in vivo inhibition of galactitol accumulation in the lens of galactose-fed rats at the dose of 25 (mg/kg/day); NS=Not significant; assay type: functional, organism-based; settings: Lens of camera-type eye
[16] = test system: Rattus norvegicus; experiment: Tested for in vivo inhibition of galactitol accumulation in the sciatic nerve of galactose-fed rats at the dose of 25 (mg/kg/day); NS=Not significant; assay type: functional, organism-based; how it was run: as §1
[17] = test system: Rattus norvegicus; experiment: Tested for in vivo inhibition of galactitol accumulation in the sciatic nerve of galactose-fed rats at the dose of 25.2 (mg/kg/day); NS=Not significant; assay type: functional, organism-based; how it was run: as §1
[18] = test system: Rattus norvegicus; experiment: Tested for in vivo inhibition of galactitol accumulation in the lens of galactose-fed rats at the dose of 25.2 (mg/kg/day); NS=Not significant; assay type: functional, organism-based; settings: Lens of camera-type eye
[19] = test system: Rattus norvegicus; experiment: Tested for in vivo inhibition of galactitol accumulation in the sciatic nerve of galactose-fed rats at the dose of 25.1 (mg/kg/day); NS=Not significant; assay type: functional, organism-based; how it was run: as §1
[20] = test system: Rattus norvegicus; experiment: Tested for in vivo inhibition of galactitol accumulation in the sciatic nerve of galactose-fed rats at the dose of 1.1 (mg/kg/day); assay type: functional; how it was run: as §1
[21] = test system: Rattus norvegicus; experiment: Tested for in vivo inhibition of galactitol accumulation in the lens of galactose-fed rats at the dose of 25.1 (mg/kg/day); NS=Not significant; assay type: functional, organism-based; settings: Lens of camera-type eye
[22] = test system: Rattus norvegicus; experiment: Tested for in vivo inhibition of galactitol accumulation in the lens of galactose-fed rats at the dose of 47.2 (mg/kg/day); NS=Not significant; assay type: functional, organism-based; settings: Lens of camera-type eye
[23] = test system: Rattus norvegicus; experiment: Tested for in vivo inhibition of galactitol accumulation in the sciatic nerve of galactose-fed rats at the dose of 47.2 (mg/kg/day); NS=Not significant; assay type: functional, organism-based; how it was run: as §1
[24] = test system: Rattus norvegicus; experiment: Tested for in vivo inhibition of galactitol accumulation in the sciatic nerve of galactose-fed rats at the dose of 98 (mg/kg/day); NS=Not significant; assay type: functional, organism-based; how it was run: as §2
[25] = test system: Rattus norvegicus; experiment: Tested for in vivo inhibition of galactitol accumulation in the lens of galactose-fed rats at the dose of 98 (mg/kg/day); NS=Not significant; assay type: functional, organism-based; settings: Lens of camera-type eye
How it was run: (§3)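 Galactosemic rats were fed 20% galactose for 4 days, with the compound mixed into the diet. […] galactitol accumulation was measured, and activity is given as % inhibition at the stated daily dose (mg/kg/day). Values are mean ± SEM of six animals; p < 0.01 unless indicated. NS means no significant inhibition of polyol accumulation.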

[26] = test system: Rattus norvegicus; experiment: Tested for in vivo inhibition of galactitol accumulation in the lens of galactose-fed rats at the dose of 69.2 (mg/kg/day); NS=Not significant; assay type: functional, organism-based; settings: Lens of camera-type eye; how it was run: as §3
[27] = test system: Rattus norvegicus; experiment: Tested for in vivo inhibition of galactitol accumulation in the sciatic nerve of galactose-fed rats at the dose of 69.2 (mg/kg/day); NS=Not significant; assay type: functional, organism-based; how it was run: as §2

Structure (SMILES): COC(=O)NC(=O)CC1C(=O)N(C)C(=O)c2cc(Cl)c(Cl)cc21 (stereo not given)
inhibition [1]: 90% | inhibition [2]: inactive | inhibition [3]: inactive

Structure (SMILES): O=C(O)CC1C(=O)N(Cc2ccc(Br)cc2F)C(=O)c2cc(Cl)ccc21 (stereo not given)
inhibition [6]: inactive | inhibition [7]: inactive | inhibition [8]: 30%

Structure (SMILES): O=C(O)CN1C(=O)c2ccccc2C(Cc2ccc(Br)cc2F)C1=O (stereo not given)
inhibition [9]: inactive | inhibition [10]: inactive

Structure (SMILES): O=C(O)CC1C(=O)N(Cc2ccc(Br)cc2F)C(=O)c2cc(F)ccc21 (stereo not given)
inhibition [8]: 42%

Structure (SMILES): CN1C(=O)CC2(C1=O)C(=O)N(C)C(=O)c1ccc(Cl)cc12 (stereo not given)
inhibition [1]: inactive | inhibition [11]: inactive

Structure (SMILES): O=C1c2ccccc2C2(CC(=O)N(N=C3CCCC3)C2=O)C(=O)N1Cc1nc2cc(C(F)(F)F)ccc2s1 (stereo not given)
inhibition [1]: inactive | Inhibition [4]: 28% | Inhibition [5]: 92%

Structure (SMILES): O=C1Cc2c(n(Cc3ccc(Br)cc3F)c(=O)c3ccccc23)O1
inhibition [12]: inactive | inhibition [13]: inactive | inhibition [8]: 32%

Structure (SMILES): O=C(O)CC1C(=O)N(Cc2ccc(Br)cc2F)C(=O)c2ccc(F)cc21 (stereo not given)
inhibition [12]: inactive | Inhibition [14]: 47% | inhibition [8]: 80%

Structure (SMILES): NC(=O)CC1C(=O)N(Cc2ccc(Br)cc2F)C(=O)c2ccc(F)cc21 (stereo not given)
inhibition [15]: inactive | inhibition [16]: inactive | inhibition [1]: 88%

Structure (SMILES): O=C1CC2(N1)C(=O)N(Cc1ccc(Br)cc1F)C(=O)c1ccccc12 (stereo not given)
inhibition [9]: inactive | inhibition [10]: inactive

Structure (SMILES): O=C(O)CC1C(=O)N(Cc2ccc(C(F)(F)F)cc2)C(=O)c2ccccc21 (stereo not given)
inhibition [1]: 43%

Structure (SMILES): COC(=O)NC(=O)CC1C(=O)N(C)C(=O)c2cc(OC)ccc21 (stereo not given)
inhibition [17]: inactive | inhibition [1]: 72% | inhibition [18]: inactive

Structure (SMILES): COC(=O)NC(=O)CC1C(=O)N(C)C(=O)c2cc(Br)c(OC)cc21 (stereo not given)
inhibition [1]: 29%

Structure (SMILES): CC1(CC(=O)O)C(=O)N(Cc2ccc(Cl)c(Cl)c2)C(=O)c2ccccc21 (stereo not given)
inhibition [1]: 45%

Structure (SMILES): O=C1c2ccccc2C2(CC(=O)N(N=C3CCOCC3)C2=O)C(=O)N1Cc1nc2cc(C(F)(F)F)ccc2s1 (stereo not given)
inhibition [1]: inactive | Inhibition [4]: 41% | Inhibition [5]: 94%

Structure (SMILES): COC(=O)NC(=O)CC1C(=O)N(C)C(=O)c2ccc(OC)cc21 (stereo not given)
inhibition [22]: inactive | inhibition [1]: 53% | inhibition [23]: inactive

Structure (SMILES): COC(=O)NC(=O)CC1C(=O)N(C)C(=O)c2ccc([N+](=O)[O-])cc21 (stereo not given)
inhibition [1]: 67% | inhibition [2]: inactive | inhibition [3]: inactive

Structure (SMILES): NN1C(=O)CC2(C1=O)C(=O)N(Cc1nc3cc(C(F)(F)F)ccc3s1)C(=O)c1ccc(F)cc12 (stereo not given)
inhibition [1]: inactive | Inhibition [4]: 31% | Inhibition [5]: 97%

Structure (SMILES): O=C(O)CC1C(=O)N(Cc2ccc(Cl)c(Cl)c2)C(=O)c2ccccc21 (stereo not given)
inhibition [24]: inactive | inhibition [25]: inactive | inhibition [8]: 58%

Structure (SMILES): CN1C(=O)c2ccccc2C(CC(N)=O)C1=O (stereo not given)
inhibition [26]: inactive | inhibition [1]: inactive | inhibition [27]: inactive

Structure (SMILES): NC(=O)CC1C(=O)N(Cc2ccc(Br)cc2F)C(=O)c2cc(F)ccc21 (stereo not given)
inhibition [15]: inactive | inhibition [16]: inactive | inhibition [1]: inactive

Structure (SMILES): CN1C(=O)c2ccccc2C(CC(=O)O)C1=O (stereo not given)
inhibition [26]: inactive | inhibition [1]: 70% | inhibition [27]: inactive

Further lines, with some results ahead:

inhibition [1]: inactive
Structure (SMILES): CC(=O)NN1C(=O)CC2(C(=O)N(Cc3nc4cc(C(F)(F)F)ccc4s3)C(=O)c3ccccc32)C1=O (stereo not given)
Inhibition [4]: 40% | Inhibition [5]: 94%

inhibition [1]: inactive
Structure (SMILES): CCCCN1C(=O)CC2(C1=O)C(=O)N(Cc1ccc(Br)cc1F)C(=O)c1ccccc12 (stereo not given)
inhibition [11]: inactive

inhibition [1]: inactive
Structure (SMILES): CCN1C(=O)CC2(C1=O)C(=O)N(Cc1nc3cc(C(F)(F)F)ccc3s1)C(=O)c1ccc(F)cc12 (stereo not given)

inhibition [1]: inactive
Structure (SMILES): CC(C)=NN1C(=O)CC2(C(=O)N(Cc3nc4cc(C(F)(F)F)ccc4s3)C(=O)c3ccccc32)C1=O (stereo not given)
Inhibition [4]: 37% | Inhibition [5]: 95%

inhibition [1]: 62%
Structure (SMILES): CNC(=O)CC1C(=O)N(Cc2ccc(Br)cc2F)C(=O)c2ccccc21 (stereo not given)

inhibition [1]: inactive
Structure (SMILES): NN1C(=O)CC2(C1=O)C(=O)N(Cc1nc3cc(C(F)(F)F)ccc3s1)C(=O)c1ccccc12 (stereo not given)
Inhibition [4]: 61% | Inhibition [5]: 96%

inhibition [1]: inactive
Structure (SMILES): CCN1C(=O)CC2(C1=O)C(=O)N(Cc1ccc(Br)cc1F)C(=O)c1ccc(F)cc12 (stereo not given)

inhibition [1]: inactive
Structure (SMILES): CN1NC(=O)C2(CC1=O)C(=O)N(Cc1ccc(Br)cc1F)C(=O)c1ccccc12 (stereo not given)
inhibition [10]: inactive

inhibition [1]: inactive
Structure (SMILES): NC(=O)CC1C(=O)N(Cc2ccc(Br)cc2F)C(=O)c2ccccc21 (stereo not given)
inhibition [17]: inactive | inhibition [18]: inactive

inhibition [1]: inactive
Structure (SMILES): CN1C(=O)CC2(C1=O)C(=O)N(Cc1ccc(C(F)(F)F)cc1)C(=O)c1ccccc12 (stereo not given)
inhibition [19]: inactive

inhibition [1]: inactive
Structure (SMILES): CN1C(=O)CC2(C1=O)C(=O)N(Cc1ccc(Br)cc1F)C(=O)c1ccccc12 (stereo not given)
Inhibition [20]: 76%

inhibition [1]: 80%
Structure (SMILES): CCNC(=O)CC1C(=O)N(Cc2ccc(Br)cc2F)C(=O)c2ccc(F)cc21 (stereo not given)
inhibition [19]: inactive | inhibition [21]: inactive

inhibition [1]: inactive
Structure (SMILES): CN1C(=O)CC2(C1=O)C(=O)N(Cc1cccc(C(F)(F)F)c1)C(=O)c1ccccc12 (stereo not given)
Inhibition [14]: 28%

inhibition [1]: inactive
Structure (SMILES): CCCN1C(=O)CC2(C1=O)C(=O)N(Cc1ccc(Br)cc1F)C(=O)c1ccccc12 (stereo not given)
inhibition [11]: inactive

From ChEMBL document CHEMBL1127562, “N-substituted spirosuccinimide, spiropyridazine, spiroazetidine, and acetic acid aldose reductase inhibitors derived from isoquinoline-1,3-diones. 2” (J Med Chem, 1994)
